The subject of assay [1] is SK-MEL-1. Briefly: Cytotoxicity against human SK-MEL-1 cells assessed as reduction in cell viability after 72 hrs by MTT assay. The assay is classed as functional, cell-based. Conditions: SK-MEL-1, 72 h. The essentials: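 1×10^4 exponentially growing cells were seeded with a range of compound concentrations for 72 h. MTT (0.5 mg/mL) was added for 4 h at 37 °C, and formazan was dissolved in 10% SDS/0.05 M HCl overnight at room temperature in the dark. A570 was read. IC50 was found by nonlinear regression for each experiment, with at least three independent experiments in triplicate.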

The test system of assay [2] is SK-MEL-1. The assay is described as follows: Cell cycle arrest in human SK-MEL-1 cells assessed as accumulation at S phase at 30 uM after 24 hrs by propidium iodide staining-based flow cytometry (reference value: 17.7+/-0.4%). The assay is classed as functional. Background: A flow cytometer gives signals particle by particle.
Assay [3] concerns SK-MEL-1. The assay is described as follows: Cytotoxicity against human SK-MEL-1 cells assessed as formation of unhealthy cells after 24 hrs by inverted phase contrast microscopic analysis. The assay is classed as functional, cell-based. The essentials:
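Cells were grown in RPMI 1640 with 10% heat-inactivated FBS, 2 mM L-glutamine and penicillin/streptomycin (37 °C, 5% CO2). They were incubated with vehicle or increasing concentrations for 24 h, then imaged under an inverted phase-contrast microscope.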

For assay [4], the system named is SK-MEL-1. The assay is described as follows: Induction of apoptosis in human SK-MEL-1 cells assessed as increase in caspase-3/7 activity by measuring DEVD-pNA substrate cleavage up to 30 uM after 24 hrs by Bradford dye binding assay. The assay is classed as functional, cell-based. The essentials: (§1)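 After treatment, cells were lysed in 50 mM HEPES pH 7.4, 1 mM DTT, 0.1 mM EDTA, 0.1% CHAPS. Protein was quantified by Bradford and equal amounts were used. DEVD-pNA (caspase-3/7), IETD-pNA (caspase-8) or LEHD-pNA (caspase-9) cleavage was read as net A405 increase at 37 °C. Results are fold increase over control, means ± SE of three experiments in triplicate.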

Assay [5] deals with SK-MEL-1. Briefly: Cell cycle arrest in human SK-MEL-1 cells assessed as accumulation at sub-G1 phase at 30 uM after 24 hrs by propidium iodide staining-based flow cytometry (reference value: 4.5+/-1.6%). The format is functional.
Assay [6] deals with SK-MEL-1. The assay is described as follows: Induction of apoptosis in human SK-MEL-1 cells assessed as chromatin fragmentation at 30 uM after 24 hrs by bisbenzimide trihydrochloride staining-based fluorescent microscopic analysis. The format is functional, cell-based. The essentials:
(§2)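 Cells were treated with 30 µM for 24 h, then stained with bisbenzimide trihydrochloride. Nuclear chromatin condensation and fragmentation were viewed by fluorescence microscopy.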

The subject of assay [7] is SK-MEL-1. Briefly: Cell cycle arrest in human SK-MEL-1 cells assessed as accumulation at sub-G1 phase at 3 uM after 24 hrs by propidium iodide staining-based flow cytometry (reference value: 4.5+/-1.6%). The format is functional.
Assay [8] deals with SK-MEL-1. The assay is described as follows: Induction of apoptosis in human SK-MEL-1 cells assessed as increase in caspase-8 activity by measuring IETD-pNA substrate cleavage at 3 uM after 24 hrs by Bradford dye binding assay. The format is functional, cell-based. The essentials: as §1
Assay [9] relates to SK-MEL-1. The assay is described as follows: Induction of apoptosis in human SK-MEL-1 cells assessed as increase in caspase-3/7 activity by measuring DEVD-pNA substrate cleavage at 3 uM after 24 hrs by Bradford dye binding assay. The format is functional, cell-based. The essentials:
as §1

Assay [10] concerns SK-MEL-1. Briefly: Cell cycle arrest in human SK-MEL-1 cells assessed as accumulation at S phase at 10 uM after 24 hrs by propidium iodide staining-based flow cytometry (reference value: 17.7+/-0.4%). The assay is classed as functional.
Assay [11] has as its system SK-MEL-1. The assay is described as follows: Induction of apoptosis in human SK-MEL-1 cells assessed as increase in caspase-8 activity by measuring IETD-pNA substrate cleavage up to 30 uM after 24 hrs by Bradford dye binding assay. The assay is classed as functional, cell-based. The essentials: as §1
Assay [12] relates to SK-MEL-1. Briefly: Induction of apoptosis in human SK-MEL-1 cells assessed as increase in caspase-9 activity by measuring LEHD-pNA substrate cleavage at 3 uM after 24 hrs by Bradford dye binding assay. The format is functional, cell-based. The essentials:
as §1

For assay [13], the system named is SK-MEL-1. The assay is described as follows: Cell cycle arrest in human SK-MEL-1 cells assessed as accumulation at S phase at 3 uM after 24 hrs by propidium iodide staining-based flow cytometry (reference value: 17.7+/-0.4%). The assay is classed as functional.
The test system of assay [14] is SK-MEL-1. The assay is described as follows: Cell cycle arrest in human SK-MEL-1 cells assessed as accumulation at G2/M phase at 30 uM after 24 hrs by propidium iodide staining-based flow cytometry (reference value: 16.1+/-0.2%). The format is functional.
Assay [15] has as its system SK-MEL-1. The assay is described as follows: Induction of apoptosis in human SK-MEL-1 cells assessed as condensation of cell nuclei and chromatins at 30 uM after 24 hrs by bisbenzimide trihydrochloride staining-based fluorescent microscopic analysis. The assay is classed as functional. The essentials: as §2
The test system of assay [16] is SK-MEL-1. The assay is described as follows: Induction of apoptosis in human SK-MEL-1 cells assessed as increase in […] cytochrome c level by Western blot analysis. The format is functional, cell-based. The essentials: (§3)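 Cells were treated with increasing concentrations for 24 h and washed in PBS. Whole-cell lysates were used for pro-caspase-3. For cytochrome c, a cytosolic fraction was prepared: cells swelled in hypotonic HEPES buffer with 250 mM sucrose, were lysed through a 22-gauge needle, and spun at 1000×g then 105000×g (45 min, 4 °C). Both were probed by immunoblotting.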
(In general: Immunoblotting shows a protein as a band on a membrane.)

Assay [17] has as its system SK-MEL-1. The assay is described as follows: Cell cycle arrest in human SK-MEL-1 cells assessed as accumulation at G1 phase at 30 uM after 24 hrs by propidium iodide staining-based flow cytometry (reference value: 61.5+/-1.7%). The assay is classed as functional.
The subject of assay [18] is SK-MEL-1. The assay is described as follows: Cell cycle arrest in human SK-MEL-1 cells assessed as accumulation at G2/M phase at 3 uM after 24 hrs by propidium iodide staining-based flow cytometry (reference value: 16.1+/-0.2%). The assay is classed as functional.
The subject of assay [19] is SK-MEL-1. Briefly: Induction of apoptosis in human SK-MEL-1 cells assessed as cleavage of main executioner caspase up to 30 uM after 24 hrs by Western blot method. The format is functional, cell-based. The essentials:
as §3

The species entered for assay [20] is Bos taurus. Briefly: Inhibition of bovine tubulin polymerization measured at every 30 secs intervals for 50 mins in presence of GTP. The essentials:
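Purified bovine tubulin without MAPs was incubated in 80 mM PIPES pH 7.0 with 1 mM GTP, 1 mM EGTA, 1 mM MgCl2 and 10% glycerol at 37 °C, across several compound concentrations. A340 was recorded every 30 s for 50 min. Taxol (10 µM) and colchicine (5 µM) served as promotion and inhibition controls.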

The subject of assay [21] is SK-MEL-1. The assay is described as follows: Induction of apoptosis in human SK-MEL-1 cells assessed as increase in caspase-9 activity by measuring LEHD-pNA substrate cleavage up to 30 uM after 24 hrs by Bradford dye binding assay. The format is functional, cell-based. The essentials: as §1
Assay [22] deals with SK-MEL-1. Briefly: Cell cycle arrest in human SK-MEL-1 cells assessed as accumulation at G1 phase at 10 uM after 24 hrs by propidium iodide staining-based flow cytometry (reference value: 61.5+/-1.7%). The assay is classed as functional.
In assay [23] the test system is SK-MEL-1. The assay is described as follows: Cell cycle arrest in human SK-MEL-1 cells assessed as accumulation at sub-G1 phase at 10 uM after 24 hrs by propidium iodide staining-based flow cytometry (reference value: 4.5+/-1.6%). The format is functional.
Assay [24] has as its system SK-MEL-1. The assay is described as follows: Cell cycle arrest in human SK-MEL-1 cells assessed as accumulation at G1 phase at 3 uM after 24 hrs by propidium iodide staining-based flow cytometry (reference value: 61.5+/-1.7%). The assay is classed as functional.
The subject of assay [25] is SK-MEL-1. Briefly: Cell cycle arrest in human SK-MEL-1 cells assessed as accumulation at G2/M phase at 10 uM after 24 hrs by propidium iodide staining-based flow cytometry (reference value: 16.1+/-0.2%). The assay is classed as functional.

Activity calls are given as the source filed them. The rule behind the calls is not given here. Some results are limits rather than exact numbers.

In general, IC50 refers to the concentration at which inhibition is half-maximal.

As for `COc1c(-c2ccc(O)cc2)oc2ccccc2c1=O`, the IC50 in [1] was 91 µM.

Consider `O=c1c(O)c(-c2ccccc2O)oc2ccccc12`, for which the IC50 in assay [1] was over 100 µM.

With `O=c1c(O)c(-c2ccc(O)cc2)oc2ccccc12`, the IC50 in assay [1] is over 100 µM.

Consider `COc1ccc2c(=O)c(O)c(-c3ccc(O)c(OC)c3)oc2c1`, for which the IC50 in assay [1] stood at 37 µM.

`COc1cc(-c2oc3ccccc3c(=O)c2O)ccc1O`: the IC50 in assay [1] stood at 22 µM.

As for `COc1ccc2c(=O)c(O)c(-c3ccc(OC)c(O)c3)oc2c1`, the IC50 in assay [1] is 15.5 µM.

Turning to `COc1c(-c2ccccc2O)oc2ccccc2c1=O`, the IC50 in assay [1] was over 100 µM.

`COc1ccc2c(=O)c(O)c(-c3ccc(O)cc3)oc2c1`: the IC50 in assay [1] was over 100 µM.

In the case of `COc1ccc(-c2oc3ccccc3c(=O)c2OC)cc1O`, the Activity in assay [2] came out at 26.8%; in [5], 21.9%; in assay [7] it was 15.9%; in assay [10] it was 23.7%; in assay [13], 21.4%; in [14], 20.2%. In addition, the Activity result in assay [16] was “Dose-dependent effect”; in assay [17], 30.7%; in assay [18], 37.9%; in assay [22], 14.4%; in assay [23], 9.2%; in [24], 24.4%. Also, the Activity in assay [25] is 52.2%. Also, the result in assay [3], in [4], in assay [6], in assay [8], in assay [9] and in assay [11] was Active. The outcome in [12], in [15], in assay [19] and in assay [21] was Active. In addition, in assay [20], the inhibition result was “Dose-dependent effect”. Moreover, the IC50 in assay [1] was determined as 6.9 µM.

In the case of `COc1ccc(-c2oc3ccccc3c(=O)c2O)cc1O`, in [1], the IC50 worked out at 32.6 µM.

On to `COc1ccc2c(=O)c(OC)c(-c3ccc(OC)c(O)c3)oc2c1`, for which the IC50 in [1] is 26.2 µM.

For `COc1ccc2c(=O)c(OC)c(-c3ccc(O)c(OC)c3)oc2c1`, the IC50 in [1] worked out at 52 µM.

In the case of `COc1ccc2c(=O)c(O)c(-c3ccccc3O)oc2c1`, the IC50 in [1] was over 100 µM.

With `COc1cc(-c2oc3ccccc3c(=O)c2OC)ccc1O`, the IC50 in [1] is 79 µM.

Turning to `COc1ccc2c(=O)c(OC)c(-c3ccc(O)cc3)oc2c1`, in [1], the IC50 was over 100 µM.

Consider `COc1cc([C@@H]2c3cc4c(cc3[C@@H](O[C@@H]3O[C@@H]5CO[C@@H](C)O[C@H]5[C@H](O)[C@H]3O)[C@H]3COC(=O)[C@H]23)OCO4)cc(OC)c1O` [ETOPOSIDE], for which the IC50 in [1] is 8 µM.

For the origin of these results see ChEMBL document CHEMBL4177605, “3'-Hydroxy-3,4'-dimethoxyflavone blocks tubulin polymerization and is a potent apoptotic inducer in human SK-MEL-1 melanoma cells” (Bioorg Med Chem, 2017).
